Measured values published in ChEMBL document CHEMBL3792357, “4,6-Diphenylpyridines as Promising Novel Anti-Influenza Agents Targeting the PA-PB1 Protein-Protein Interaction: Structure-Activity Relationships Exploration with the Aid of Molecular Modeling” (J Med Chem, 2016).

Experiments:
[1] = Selectivity index, ratio of CC50 for MDCK cells to EC50 for Influenza A virus PR/8/34 infected in MDCK cells; assay type: toxicity, cell-based; details: dog, read-out: Ratio CC50/EC50
[2] = Cytotoxicity against HEK293T cells assessed as decrease in cell viability after 24 hrs by MTT assay; assay type: cell-based, HEK-293T; details: human
Summary of the method: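 HEK 293T cells at 2x10⁴/well exposed to 2-fold serial dilutions from 250 µM for 24 h. MTT (5 mg/mL) for 4 h at 37 °C, solubilisation 3 h, absorbance at 620 nm. DMSO wells set as 100% viability; CC50 = 50% viability decrease. Mean ± SD, ≥3 independent experiments in duplicate.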

[3] = Cytotoxicity against MDCK cells assessed as decrease in cell viability after 48 hrs by MTT assay; assay type: cell-based, Canis lupus familiaris; details: dog
Summary of the method: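 MDCK cells at 5x10³/well exposed to 2-fold serial dilutions from 250 µM for 48 h. MTT (5 mg/mL) for 4 h at 37 °C, solubilisation 3 h, A620. DMSO wells = 100% viable; CC50 = concentration giving 50% viability loss. Mean ± SD, ≥3 independent experiments in duplicate.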

[4] = system: Influenza A virus; assay: Antiviral activity against Influenza A virus PR/8/34 infected in MDCK cells assessed as inhibition of plaque formation treated for 1 hr measured after 2 days by toluidine blue staining-based assay; assay type: functional, organism-based; details: A/Puerto Rico/8/1934(H1N1)
Summary of the method: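 MDCK confluent monolayers infected with PR8 (H1N1) at 40 PFU/well in DMEM with 1 µg/ml TPCK-trypsin, 0.14% BSA and compound, 1 h at 37 °C. Overlay of the same medium plus 1.2% Avicel and compound. After 2 days, fixed in 4% formaldehyde, stained with 0.1% toluidine blue and plaques counted. EC50 = 50% plaque inhibition. Ribavirin and oseltamivir as references. Mean ± SD, ≥3 independent experiments in duplicate.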

[5] = target: PA/PB1 (Influenza A virus (A/Puerto Rico/8/1934(H1N1)), UniProt P03431+P03433); assay: Inhibition of Influenza A virus PR/8/34 6His-tagged PA (239 to 716 residues) interaction with GST-tagged PB1 (1 to 25 residues) expressed in Escherichia coli compound treated in PBS buffer measured after overnight incubation by ELISA
Summary of the method: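 Plates coated with 400 ng E. coli-expressed 6His-PA(239–716) for 3 h at 37 °C, then blocked with 2% BSA/PBS for 1 h. Then 200 ng GST-PB1(1–25) (GST as control) with compound or DMSO in PBS, overnight at room temperature. Detection with HRP anti-GST mAb and TMB, OD 450 nm. DMSO = 100% interaction; PB1(1–15)-Tat as reference. Mean ± SD, ≥3 experiments in duplicate.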

[6] = Inhibition of Influenza A virus RdRp transfected in HEK293T cells at 24 hrs by dual luciferase reporter gene-based minireplicon assay; assay type: cell-based; details: HEK-293T
Summary of the method: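 HEK 293T seeded at 2x10⁵/well; 24 h later calcium-phosphate transfected with PB1, PB2, PA and NP plasmids (100 ng/well each), pPolI-Flu-ffLuc (50 ng/well) and pRL-SV40 normaliser (50 ng/well) with compound or DMSO. Medium with compound replaced at 4 h; firefly/Renilla luciferase read at 24 h. Ribavirin reference. Mean ± SD, ≥2 experiments in duplicate.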

[7] = target: PA/PB1 (Influenza A virus (A/Puerto Rico/8/1934(H1N1)), UniProt P03431+P03433); assay: Inhibition of Influenza A virus PR/8/34 6His-tagged PA (239 to 716 residues) interaction with GST-tagged PB1 (1 to 25 residues) expressed in Escherichia coli compound treated in DMEM serum-free medium measured after overnight incubation by ELISA
Summary of the method: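 Same coated 6His-PA(239–716)/GST-PB1(1–25) ELISA (400 ng PA, 200 ng PB1 peptide; overnight room temperature; HRP anti-GST/TMB, OD 450), but GST-PB1 and compounds or DMSO are dissolved in serum-free DMEM instead of PBS. DMSO = 100% interaction; PB1(1–15)-Tat as positive control. IC50 from mean ± SD, ≥2 experiments in duplicate.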

[8] = Ratio of IC50 for Influenza A virus PR/8/34 6His-tagged PA (239 to 716 residues) interaction with GST-tagged PB1 (1 to 25 residues) to EC50 for Influenza A virus PR/8/34 infected in MDCK cells

| SMILES | selectivity ratio [1] | CC50 at 24 h [2] [µM] | CC50 at 48 h [3] [µM] | EC50 [4] [µM] | IC50 [5] [µM] | EC50 [6] [µM] | IC50 [7] [µM] | Ratio IC50/EC50 [8] |
| --- | --- | --- | --- | --- | --- | --- | --- | --- |
| CCOC(=O)C1=C[C@@H](OC(CC)CC)[C@H](NC(C)=O)[C@@H](N)C1 [OSELTAMIVIR] | > 16000 | > 250 | > 250 | 0.015 |  |  |  |  |
| N#Cc1c(-c2ccccc2)cc(-c2ccccc2)nc1SCC(=O)N1CCOCC1 | > 2.5 | 184 | > 250 | 100 | 177 |  |  |  |
| Cc1cccc(NC(=O)CSc2nc(-c3ccc(C(F)(F)F)cc3)cc(-c3ccc(C(F)(F)F)cc3)n2)c1 | > 9.4 | > 250 | > 250 | 26.5 | > 200 | 22 | 64.5 |  |
| Cc1cccc(NC(=O)CSc2nc(-c3ccccc3)ccc2C#N)c1 |  | 32 | 7.1 | > 10 | > 200 |  |  |  |
| Cc1cccc(NC(=O)/C=C/c2nc(-c3ccccc3)cc(-c3ccccc3)c2C#N)c1 | > 3.5 | > 250 | > 250 | 70.7 | 190 |  |  |  |
| Cc1cccc(NC(=O)CSc2cc(-c3ccccc3)cc(-c3ccccc3)n2)c1 | 20.5 | > 250 | 150 | 7.3 | 52.6 | 30.8 | 40.5 |  |
| CSCC[C@H](N)C(=O)N[C@@H](CC(=O)O)C(=O)N[C@H](C(=O)N[C@@H](CC(N)=O)C(=O)N1CCC[C@H]1C(=O)N[C@H](C(=O)N[C@@H](CC(C)C)C(=O)N[C@@H](CC(C)C)C(=O)N[C@@H](Cc1ccccc1)C(=O)N[C@@H](CC(C)C)C(=O)N[C@@H](CCCCN)C(=O)N[C@H](C(=O)N1CCC[C@H]1C(=O)N[C@@H](C)C(=O)N[C@@H](CCC(N)=O)C(=O)O)C(C)C)[C@@H](C)O)C(C)C | > 5 | > 250 | > 250 | 49.7 | 35.9 |  | 31.7 |  |
| Cc1cccc(NC(=O)CCSc2nc(-c3ccccc3)cc(-c3ccccc3)c2C#N)c1 |  | 150 | 13.9 | > 10 | 122 |  |  |  |
| N#Cc1cnc(-c2ccccc2)cc1-c1ccccc1 | 2.3 | > 250 | 105 | 45.1 | 116 |  |  |  |
| Cc1cccc(NC(=O)CCc2nc(-c3ccccc3)cc(-c3ccccc3)c2C#N)c1 |  | 140 | > 250 | > 100 | > 200 |  |  |  |
| Cc1cccc(NC(=O)CSc2nccc(-c3ccccc3)c2C#N)c1 |  | 180 | 41.5 | > 10 | > 200 |  |  |  |
| Cc1cccc(NC(=O)CSc2nc(-c3ccccc3)cc(-c3ccccc3)c2C#N)c1 | > 27.2 | > 250 | > 250 | 9.2 | 175 | 86.6 | 35.2 | 19 |
| CSc1nc(-c2ccccc2)cc(-c2ccccc2)c1C#N |  | 144 | 125 | > 50 | 195 |  |  |  |
| Cc1cccc(NC(=O)CCCSc2nc(-c3ccccc3)cc(-c3ccccc3)c2C#N)c1 | 5.1 | 95.6 | 41.5 | 8.2 | 140 |  | 145 |  |
| NC(=O)c1ncn([C@@H]2O[C@H](CO)[C@@H](O)[C@H]2O)n1 [RIBAVIRIN] | > 19.5 | > 250 | > 250 | 12.8 |  | 23.8 |  |  |
| Cc1cccc(NC(=O)CNc2nc(-c3ccccc3)cc(-c3ccccc3)c2C#N)c1 | > 8.7 | > 250 | > 250 | 28.6 | > 200 | 46.3 | > 200 |  |
| Cc1cccc(NC(=O)CSc2nc(-c3ccccc3)cc(-c3ccccc3)n2)c1 | 2.9 | 22.3 | 10.1 | 3.5 | 165 |  | 113 | 47 |
| Cc1cccc(NC(=O)COc2nc(-c3ccccc3)cc(-c3ccccc3)c2C#N)c1 | > 2.7 | > 250 | > 250 | 93.9 | > 200 |  |  |  |
